Calls of active or inactive are those of the source.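 Rule for the calls, unless noted: active = current rise at least 3 SD above the untreated control mean in each of two repeat wells; inactive = the rest.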

Chain of Potassium voltage-gated channel subfamily KQT member 2 (Rattus norvegicus) (O88943 whole entry, looked up): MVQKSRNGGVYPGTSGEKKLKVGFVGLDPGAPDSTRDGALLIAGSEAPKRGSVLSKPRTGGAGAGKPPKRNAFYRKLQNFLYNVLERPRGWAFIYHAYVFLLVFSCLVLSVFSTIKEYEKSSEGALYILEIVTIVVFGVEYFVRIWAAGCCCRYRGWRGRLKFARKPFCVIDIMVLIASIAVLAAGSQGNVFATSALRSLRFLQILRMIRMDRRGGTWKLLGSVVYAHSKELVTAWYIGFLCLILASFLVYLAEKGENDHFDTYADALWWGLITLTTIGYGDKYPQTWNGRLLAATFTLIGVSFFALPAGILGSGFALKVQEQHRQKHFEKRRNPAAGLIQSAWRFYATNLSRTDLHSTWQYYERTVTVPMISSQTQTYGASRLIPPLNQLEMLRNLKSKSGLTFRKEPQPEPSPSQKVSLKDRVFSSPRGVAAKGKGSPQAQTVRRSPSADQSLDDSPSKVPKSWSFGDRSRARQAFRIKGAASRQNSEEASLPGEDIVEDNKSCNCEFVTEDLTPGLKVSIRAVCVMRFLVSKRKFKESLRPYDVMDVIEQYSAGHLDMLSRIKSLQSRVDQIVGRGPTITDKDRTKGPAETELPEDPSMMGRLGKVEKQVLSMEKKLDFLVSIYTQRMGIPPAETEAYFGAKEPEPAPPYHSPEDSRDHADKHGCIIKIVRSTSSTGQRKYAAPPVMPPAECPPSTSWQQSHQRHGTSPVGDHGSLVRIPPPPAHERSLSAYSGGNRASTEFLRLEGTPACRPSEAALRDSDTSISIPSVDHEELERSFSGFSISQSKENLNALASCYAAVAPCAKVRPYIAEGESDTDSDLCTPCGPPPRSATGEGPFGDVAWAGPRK
Chain of Potassium voltage-gated channel subfamily KQT member 1 (Homo sapiens) (P51787 whole entry, looked up): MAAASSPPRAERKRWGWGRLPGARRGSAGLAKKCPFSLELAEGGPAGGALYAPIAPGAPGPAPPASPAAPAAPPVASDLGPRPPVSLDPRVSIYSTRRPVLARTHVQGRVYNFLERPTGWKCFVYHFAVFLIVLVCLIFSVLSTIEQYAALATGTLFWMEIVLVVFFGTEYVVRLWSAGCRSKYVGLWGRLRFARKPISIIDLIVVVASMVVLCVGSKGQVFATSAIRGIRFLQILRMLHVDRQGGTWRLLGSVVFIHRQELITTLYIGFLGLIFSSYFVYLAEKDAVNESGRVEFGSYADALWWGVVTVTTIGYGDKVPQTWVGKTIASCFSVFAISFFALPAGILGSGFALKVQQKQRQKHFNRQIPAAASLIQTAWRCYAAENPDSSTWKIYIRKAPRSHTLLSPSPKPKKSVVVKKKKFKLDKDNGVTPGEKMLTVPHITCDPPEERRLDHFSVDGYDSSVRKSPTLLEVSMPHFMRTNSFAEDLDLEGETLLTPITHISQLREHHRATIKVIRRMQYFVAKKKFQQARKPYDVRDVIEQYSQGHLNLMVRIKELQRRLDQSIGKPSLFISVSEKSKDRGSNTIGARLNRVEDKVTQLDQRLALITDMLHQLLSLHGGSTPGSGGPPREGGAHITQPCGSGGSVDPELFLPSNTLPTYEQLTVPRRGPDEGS

One assay addresses Potassium voltage-gated channel subfamily KQT member 2 (Rattus norvegicus) (UniProt O88943). Briefly: rat KCNQ2 channel potentiation, selectivity assay for KCNQ1 potentiator project, KCNQ2-CHO-K1 cells (AID 493009;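 active = mean duplicate potentiation above the buffer control mean plus 5 SD of buffer wells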;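 note: assay conditions were tuned for KCNQ1 rather than KCNQ2 modulators; signal is max minus min fluorescence divided by baseline after thallium stimulus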). Particulars: FluxOR thallium flux fluorescence, at 10 µM; active compounds read high, scaled: buffer 0, activator control 100.
Regarding `CCn1c2ccccc2c2cc(NC(=O)CNC)ccc21`, the result was inactive.

Turning to `CCC1(C)Cc2c(sc3[nH]c(=S)n(Cc4ccccc4)c(=O)c23)CO1` (configuration not stated), the potentiation is 388% (active).

Regarding `CCn1c(O)c(N=NC2=NC(=O)CS2)c2cc(C)ccc21`, the potentiation is 310% (active).

`CCn1c(=S)[nH]c2sc3c(c2c1=O)CCCCC3`: the potentiation is 530% (active).

With `Cc1cccc(NC(=S)NC(=O)c2ccc(Br)o2)c1`, the potentiation is 272% (active).

For the molecule `CS(=O)(=O)c1sc(C(=O)NC(=S)Nc2ccc(OC(F)(F)F)cc2)c2c1C=CCC2`, the potentiation is 168% (active).

Regarding `CCOC(=O)c1sc(=S)n2c1[nH]c(=O)c1ccc(C(=O)OC)cc12`, the potentiation was 351% (active).

With `CCOC(=O)c1c(NC(=S)NC)sc2c1CCCC2`, the potentiation is 289% (active).

Turning to `Oc1c(Cl)cc(Cl)cc1/C=N/c1ncn[nH]1`, the potentiation was 156% (active).

Regarding `CCc1ccc(NC(=O)C(=O)NNC(=O)c2cccs2)cc1`, the potentiation was 421% (active).

On to `CC1=C/C(=N\OS(=O)(=O)c2ccccc2)C=CC1=O`, for which the result was inactive.

Turning to `Cc1[nH][nH]c(=O)c1C(c1ccc(-c2ccc(Cl)cc2)o1)c1c(C)[nH][nH]c1=O`, the outcome was inactive.

As for `Cc1ccc(/C=N/NC(=O)c2cc3ccccc3cc2O)o1`, the potentiation is 506% (active).

The target of another assay is Potassium voltage-gated channel subfamily KQT member 1 (Homo sapiens) (UniProt P51787). Briefly: KCNQ1 channel current potentiators, confirmation, orthogonal assay for KCNQ1 potentiator project, IonWorks patch clamp, KCNQ1-CHO cells (AID 493184).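 For current potentiation: percent change of the same well's current before compound addition so 0% = no change.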 The conditions noted are these: automated patch clamp current, at 10 µM; active compounds read high. Summed up:
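assay system = KCNQ1-expressing CHO cells | medium = external bath solution at pH 7.4 | probe or stimulus = 2,000 ms depolarization, -90 to +40 mV | compound dosing = 10 µM final, single point | measured by = automated voltage clamp, amphotericin B perforated patch | measure = percent current increase versus pre-compound level | replication = duplicates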
For orientation: The patch-clamp technique gives a direct electrical read-out from membranes.
Consider `CCn1c2ccccc2c2cc(NC(=O)CNC)ccc21`, for which the outcome was inactive.

As to `CCC1(C)Cc2c(sc3[nH]c(=S)n(Cc4ccccc4)c(=O)c23)CO1` (configuration not stated), the current potentiation was 15.1% (active).

Consider `CCn1c(O)c(N=NC2=NC(=O)CS2)c2cc(C)ccc21`, for which the result was inactive.

On to `CCn1c(=S)[nH]c2sc3c(c2c1=O)CCCCC3`, for which the outcome was inactive.

On to `CCn1cc(CN2CCC(C(=O)Nc3cccc(-c4cccc(Cl)c4)c3)CC2)cn1`, for which the result was inactive.

For `Cc1cccc(NC(=S)NC(=O)c2ccc(Br)o2)c1`, the result was inactive.

On to `CS(=O)(=O)c1sc(C(=O)NC(=S)Nc2ccc(OC(F)(F)F)cc2)c2c1C=CCC2`, for which the result was inactive.

Take `CCOC(=O)c1sc(=S)n2c1[nH]c(=O)c1ccc(C(=O)OC)cc12`: the result was inactive.

As to `CCOC(=O)c1c(NC(=S)NC)sc2c1CCCC2`, the result was inactive.

Consider `Oc1c(Cl)cc(Cl)cc1/C=N/c1ncn[nH]1`, for which the result was inactive.

With `CCc1ccc(NC(=O)C(=O)NNC(=O)c2cccs2)cc1`, the outcome was inactive.

Regarding `CC1=C/C(=N\OS(=O)(=O)c2ccccc2)C=CC1=O`, the result was inactive.

For `Cc1[nH][nH]c(=O)c1C(c1ccc(-c2ccc(Cl)cc2)o1)c1c(C)[nH][nH]c1=O`, the result was inactive.

Turning to `Cc1ccc(/C=N/NC(=O)c2cc3ccccc3cc2O)o1`, the outcome was inactive.

Source of the values: PubChem BioAssay.
